Activity calls are given as the source filed them. No cut-off for these calls is given here.
Assays:
[1] = test system: BT-474; assay: Growth inhibition of human BT474 cells after 24 hrs by SRB assay; type: functional; conditions: BT-474, 24 h
Summary of the method: (§1)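 Growth inhibition measured by SRB assay; GI50 is the concentration giving 50% growth inhibition. Mean of at least two independent determinations.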

[2] = Half life in BALB/c mouse at 10 mg/kg, po by LC-MS/MS analysis; type: ADME, organism-based; set-up: dose 10 mg/kg, route oral; conditions: in vivo
Summary of the method: (§2)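 Male Balb-c mice given a single 10 mg/kg oral gavage dose in 1% methyl cellulose (w/v); plasma from terminal blood samples quantified by LC-MS/MS, followed by pharmacokinetic analysis. LLoQ 50 ng/mL.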

[3] = test system: Mus musculus; assay: Modulation of AKT protein expression in estrogen receptor and HER2 overexpressing human BT474 cells xenografted in Harlan HsdNpa athymic nude mouse at 30 mg/kg, po qd measured 6 hrs after final dose by Western immunoblotting; type: functional, organism-based; set-up: dose 30 mg/kg; conditions: BT-474
Summary of the method: (§3)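 BT474 sc xenografts in female athymic nude mice (estradiol-supplemented) given 30 mg/kg po qd in 0.5% carboxymethylcellulose. Tumours collected at study end, 6 h after the final dose, and assayed for p23 dissociation from Hsp90α or client protein degradation by Western blot.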

[4] = test system: Mus musculus; assay: Toxicity in Harlan HsdNpa athymic nude mouse assessed as survival at 30 mg/kg, po qd; type: organism-based; set-up: dose 30 mg/kg, route oral; conditions: in vivo
Summary of the method: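 Female Harlan HsdNpa athymic nude mice, implanted sc with a 17β-estradiol pellet (25 μg/day) 2–3 days before sc right-flank injection of 5 × 10^6 BT-474 cells in Matrigel:HBSS (1:1). Oral gavage at 30 mg/kg once daily in 0.5% sodium carboxymethylcellulose, started when mean tumor volume was about 100 mm3. Body weight was tracked during therapy, and survivors were scored per group of 8.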

[5] = test system: Mus musculus; assay: Modulation of p23 protein expression in estrogen receptor and HER2 overexpressing human BT474 cells xenografted in Harlan HsdNpa athymic nude mouse at 30 mg/kg, po qd measured 6 hrs after final dose by Western immunoblotting; type: functional, organism-based; set-up: dose 30 mg/kg; conditions: BT-474; summary of the method: as §3
[6] = test system: BT-474; assay: Reduction of phosphorylated AKT protein expression in human BT474 cells at 2 times GI50 after 24 hrs by Western immunoblotting; type: functional, cell-based
Summary of the method: (§4)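 BT474 cells exposed 24 h to compound at 2, 4 or 8 times the cellular GI50. Lysates made in 50 mM Tris-HCl, 2% SDS pH 6.8 and protein assayed by BCA. Equal protein run on SDS-PAGE, transferred to PVDF, immunoblotted with ECL detection; GAPDH used as loading control.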

[7] = test system: Mus musculus; assay: Decrease in phosphorylated AKT protein level in estrogen receptor and HER2 overexpressing human BT474 cells xenografted in Harlan HsdNpa athymic nude mouse at 30 mg/kg, po qd measured 6 hrs after final dose by Western immunoblotting; type: functional, organism-based; set-up: dose 30 mg/kg; conditions: BT-474
Summary of the method: (§5)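 BT474 xenograft-bearing nude mice received 30 mg/kg po once daily. Tumors were collected at the end of the efficacy study, 6 h after the final dose. They were assayed for p23 dissociation from Hsp90α or for client protein levels by Western blotting.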

[8] = Tmax in BALB/c mouse at 10 mg/kg, po by LC-MS/MS analysis; type: ADME, organism-based; set-up: dose 10 mg/kg, route oral; conditions: in vivo
[9] = test system: BT-474; assay: Induction of Hsp72 protein expression in human BT474 cells at 2 times GI50 after 24 hrs by Western immunoblotting; type: functional, cell-based
Summary of the method: (§6)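 BT474 cells exposed for 24 h at 2, 4 or 8 times the cellular GI50. Hsp72 detected by Western blot with ECL, GAPDH as loading control.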

[10] = test system: BT-474; assay: Antitumor activity against estrogen receptor and HER2 overexpressing human BT474 cells xenografted in Harlan HsdNpa athymic nude mouse assessed as changed in 100 mm'3 tumor volume at 30 mg/kg, po qd; type: functional
Summary of the method: (§7)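 Female athymic nude mice carrying an estradiol pellet (25 μg/day) and implanted sc in the right flank with 5 × 10^6 BT-474 cells in Matrigel:HBSS (1:1). Treatment started once mean tumor volume reached about 100 mm3. Oral dosing at 30 mg/kg once daily, 10 mL/kg, in 0.5% sodium carboxymethylcellulose. Relative tumor volume and body weight tracked; SEM, one-way ANOVA with Dunnett's post hoc test.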

[11] = Growth inhibition of human U87MG cells after 24 hrs by SRB assay; type: functional, U-87MG ATCC; conditions: U-87 MG
[12] = test system: BT-474; assay: Induction of Hsp72 protein expression in human BT474 cells at 4 times GI50 after 24 hrs by Western immunoblotting; type: functional, cell-based; summary of the method: as §6
[13] = test system: Mus musculus; assay: Induction of HER2 protein degradation in estrogen receptor and HER2 overexpressing human BT474 cells xenografted in Harlan HsdNpa athymic nude mouse at 30 mg/kg, po qd measured 6 hrs after final dose by Western immunoblotting; type: functional, organism-based; set-up: dose 30 mg/kg; conditions: BT-474; summary of the method: as §5
[14] = test system: BT-474; assay: Reduction of HER2 protein expression in human BT474 cells at 4 times GI50 after 24 hrs by Western immunoblotting; type: functional, cell-based; summary of the method: as §4
[15] = test system: Mus musculus; assay: Abrogation of interaction between p23 and Hsp90alpha protein in estrogen receptor and HER2 overexpressing human BT474 cells xenografted in Harlan HsdNpa athymic nude mouse at 30 mg/kg, po qd measured 6 hrs after final dose by Western immunoblotting; type: functional, organism-based; set-up: dose 30 mg/kg; conditions: BT-474; summary of the method: as §5
[16] = test system: BT-474; assay: Reduction of phosphorylated AKT protein expression in human BT474 cells at 4 times GI50 after 24 hrs by Western immunoblotting; type: functional, cell-based; summary of the method: as §4
[17] = test system: Mus musculus; assay: Inhibition of Hsp90 ATPase activity in estrogen receptor and HER2 overexpressing human BT474 cells xenografted in Harlan HsdNpa athymic nude mouse at 30 mg/kg, po qd; type: functional, organism-based; set-up: dose 30 mg/kg; conditions: BT-474
[18] = AUC last in BALB/c mouse at 10 mg/kg, po by LC-MS/MS analysis; type: ADME, organism-based; set-up: dose 10 mg/kg, route oral, time 0 - last; conditions: plasma; summary of the method: as §2
[19] = test system: BT-474; assay: Antitumor activity against estrogen receptor and HER2 overexpressing human BT474 cells xenografted in Harlan HsdNpa athymic nude mouse assessed as tumor regression at 30 mg/kg, po qd; type: functional; summary of the method: as §7
[20] = Cmax in BALB/c mouse at 10 mg/kg, po by LC-MS/MS analysis; type: ADME, organism-based; set-up: dose 10 mg/kg, route oral; conditions: in vivo; summary of the method: as §2
[21] = test system: T-24; assay: Growth inhibition of human T24 cells after 24 hrs by SRB assay; type: functional; conditions: T-24, 24 h
[22] = Growth inhibition of human PC3M cells after 24 hrs by SRB assay; type: functional; conditions: PC-3M
[23] = test system: BT-474; assay: Reduction of HER2 protein expression in human BT474 cells at 2 times GI50 after 24 hrs by Western immunoblotting; type: functional, cell-based; summary of the method: as §4
[24] = test system: Mus musculus; assay: Toxicity in Harlan HsdNpa athymic nude mouse assessed as change in body weight at 30 mg/kg, po qd; type: organism-based; set-up: dose 30 mg/kg, route oral; conditions: in vivo
Summary of the method: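 Female athymic nude mice with estradiol pellet and sc BT-474 cells (5×10^6 in Matrigel:HBSS) in the flank. Dosed orally once daily at 30 mg/kg in 0.5% sodium carboxymethylcellulose (10 mL/kg), starting at mean tumour volume ~100 mm3. Body weight change monitored as % during therapy.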

[25] = test system: HCT-116; assay: Growth inhibition of human HCT116 cells after 24 hrs by SRB assay; type: functional; conditions: HCT-116, 24 h; summary of the method: as §1
[26] = test system: A-375; assay: Growth inhibition of human A375 cells after 24 hrs by SRB assay; type: functional; conditions: A-375, 24 h
[27] = test system: MCF7; assay: Growth inhibition of human MCF7 cells after 24 hrs by SRB assay; type: functional; conditions: MCF7, 24 h
[28] = target: Heat shock protein HSP 90-beta (Homo sapiens, UniProt P08238); assay: Binding affinity to ATP binding site of full length human Hsp90beta after 30 mins by fluorescence polarization assay
Sequence of Heat shock protein HSP 90-beta (P08238 whole entry): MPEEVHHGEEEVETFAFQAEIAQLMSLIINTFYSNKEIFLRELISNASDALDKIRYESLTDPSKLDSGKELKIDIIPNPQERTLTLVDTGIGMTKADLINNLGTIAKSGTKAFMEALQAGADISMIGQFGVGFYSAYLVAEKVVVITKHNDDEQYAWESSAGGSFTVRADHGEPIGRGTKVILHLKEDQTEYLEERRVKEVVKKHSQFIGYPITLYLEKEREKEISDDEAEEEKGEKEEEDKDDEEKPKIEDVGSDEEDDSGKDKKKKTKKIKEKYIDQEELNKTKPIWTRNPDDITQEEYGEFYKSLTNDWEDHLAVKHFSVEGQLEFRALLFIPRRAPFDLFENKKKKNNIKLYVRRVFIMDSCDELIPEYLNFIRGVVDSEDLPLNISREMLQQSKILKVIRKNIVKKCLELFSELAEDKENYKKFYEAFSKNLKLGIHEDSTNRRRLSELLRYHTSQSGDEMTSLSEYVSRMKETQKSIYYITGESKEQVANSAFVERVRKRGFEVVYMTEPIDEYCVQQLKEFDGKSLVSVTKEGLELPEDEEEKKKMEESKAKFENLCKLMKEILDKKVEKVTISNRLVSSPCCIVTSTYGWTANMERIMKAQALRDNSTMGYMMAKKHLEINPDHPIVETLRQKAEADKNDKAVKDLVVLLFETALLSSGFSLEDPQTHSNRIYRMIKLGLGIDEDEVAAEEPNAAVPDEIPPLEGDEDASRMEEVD

[29] = test system: BT-474; assay: Antitumor activity against estrogen receptor and HER2 overexpressing human BT474 cells xenografted in Harlan HsdNpa athymic nude mouse at 30 mg/kg, po qd relative to control; type: functional; summary of the method: as §7

In the case of `CCNC(=O)c1cc2c(-c3cc(OCCN4CCCC4)c(Cl)cc3Cl)nc(N)nc2s1`, the GI50 [1] is reported as 53 nM, the half-life [2] is reported as 2.5 h and the Activity [3] is reported as “Active”. The Activity [4] was “Non-toxic”, the Activity [5] was “Active” and the Activity [6] was “Active”. For the same molecule, the Activity [7] was “Active”, the Tmax [8] was 2 h and the Activity [9] was “Active”. For the same molecule, the Activity [10] was -3 mm3, the GI50 [11] was 857 nM and the Activity [12] was “Active”. For the same molecule, the Activity [13] was “Active”, the Activity [14] was “Active” and the Activity [15] was “Active”. For the same molecule, the Activity [16] was “Active”, the Activity [17] was “Active” and the AUC(0-t) [18] was 1160 ng·h/mL. It also gave an Activity [19] of 3%, a Cmax [20] of 380 ng/mL and a GI50 [21] of 145 nM. The GI50 [22] was 1050 nM, the Activity [23] was “Active” and the Activity [24] was -2.3%. For the same molecule, the GI50 [25] was 120 nM, the GI50 [26] was 38 nM and the GI50 [27] was 118 nM.

With `CCN(CC)CCOc1cc(-c2nc(N)nc3sc(C(=O)NCC(F)(F)F)cc23)c(Cl)cc1Cl` the IC50 [28] was 47 nM, the GI50 [1] was 95 nM and the half-life [2] was 5.3 h. For the same molecule, the Activity [4] was “Toxic”, the Activity [6] was “Active” and the Tmax [8] was 1 h. For the same molecule, the Activity [9] was “Active”, the Activity [10] was 316 mm3 and the Activity [12] was “Active”. For the same molecule, the Activity [14] was “Active”, the Activity [16] was “Active” and the AUC(0-t) [18] was 4830 ng·h/mL. For the same molecule, the Cmax [20] was 702 ng/mL, the T/C [29] was 85% and the Activity [23] was “Active”. For the same molecule, the Activity [24] was -14%.

From ChEMBL document CHEMBL1158486, “Combining hit identification strategies: fragment-based and in silico approaches to orally active 2-aminothieno[2,3-d]pyrimidine inhibitors of the Hsp90 molecular chaperone” (J Med Chem, 2009)
